Results: ChEMBL document CHEMBL1125769 (J Med Chem, 1991)
Square brackets hold non-standard residues; d marks the D form. Peptide text beside a SMILES is read from it. NMeA = CN[C@@H](C)C(=O)O; Ac5c = NC1(C(=O)O)CCCC1; Aib = CC(C)(N)C(=O)O; Sar = CNCC(=O)O

Tests used:
[1] = biological target: T1, Angiotensin II receptor (Rattus norvegicus) (UniProt P29089+P25095+P35351); test: In vivo agonist activity expressed as percent activity relative to angiotensin II in rat blood pressure assay.; assay type: functional, organism-based
Method in brief: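 Rat blood pressure (pressor) assay in vivo, after Regoli et al.; ANG II-like activity given as percent activity relative to ANG II; n = 5.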

[2] = biological target: T2, Angiotensin II receptor (Rattus norvegicus, UniProt P29089+P25095+P35351); test: In vitro antagonist activity (ANG II like) expressed as percent activity relative to ANG II in rabbit aorta strip assay.; assay type: functional, tissue-based
T2 sequence (P29089 whole entry): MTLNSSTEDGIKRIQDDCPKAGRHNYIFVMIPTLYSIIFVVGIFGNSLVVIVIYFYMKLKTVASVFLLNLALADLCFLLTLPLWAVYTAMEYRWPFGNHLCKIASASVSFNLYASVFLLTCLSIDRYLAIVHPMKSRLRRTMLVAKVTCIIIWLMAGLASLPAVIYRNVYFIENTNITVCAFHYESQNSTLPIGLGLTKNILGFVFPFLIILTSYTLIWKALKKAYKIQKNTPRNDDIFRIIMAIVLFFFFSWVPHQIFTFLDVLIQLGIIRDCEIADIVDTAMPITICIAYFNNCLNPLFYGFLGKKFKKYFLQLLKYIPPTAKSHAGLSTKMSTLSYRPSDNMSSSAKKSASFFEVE
T2 sequence (P25095 whole entry): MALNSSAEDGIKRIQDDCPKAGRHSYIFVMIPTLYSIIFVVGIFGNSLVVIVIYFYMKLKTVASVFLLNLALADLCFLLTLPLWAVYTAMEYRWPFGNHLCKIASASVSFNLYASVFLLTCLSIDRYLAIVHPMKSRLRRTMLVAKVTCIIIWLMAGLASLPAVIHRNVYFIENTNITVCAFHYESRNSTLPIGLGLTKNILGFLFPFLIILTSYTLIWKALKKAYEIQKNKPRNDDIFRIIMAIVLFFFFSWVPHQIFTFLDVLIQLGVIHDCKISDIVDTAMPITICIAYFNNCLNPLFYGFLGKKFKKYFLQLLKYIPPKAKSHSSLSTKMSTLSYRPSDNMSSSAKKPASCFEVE
T2 sequence (P35351 whole entry): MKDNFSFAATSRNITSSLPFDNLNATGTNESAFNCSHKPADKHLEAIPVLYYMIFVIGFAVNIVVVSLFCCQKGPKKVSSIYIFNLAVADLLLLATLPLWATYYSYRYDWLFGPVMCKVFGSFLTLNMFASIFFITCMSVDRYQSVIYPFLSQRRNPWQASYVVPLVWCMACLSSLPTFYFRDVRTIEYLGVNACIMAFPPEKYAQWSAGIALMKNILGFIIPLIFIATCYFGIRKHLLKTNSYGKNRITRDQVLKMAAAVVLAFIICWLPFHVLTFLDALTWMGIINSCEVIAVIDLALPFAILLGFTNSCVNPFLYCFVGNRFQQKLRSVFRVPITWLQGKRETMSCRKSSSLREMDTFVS

[3] = biological target: T1, Angiotensin II receptor (Rattus norvegicus); test: In vitro agonist activity relative to angiotensin II measured in rabbit aorta strip assay.; assay type: functional, tissue-based
[4] = biological target: T1, Angiotensin II receptor (Rattus norvegicus); test: In vivo antagonist activity (ANG II like) expressed by blood pressure increase (mHg) produced by […] iv injection of compound in rats; assay type: functional, organism-based
Method in brief: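 Rat blood pressure assay after Regoli et al.; residual ANG II-like activity read as mmHg rise in blood pressure following a one microgram intravenous bolus of compound; n = 5.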

| SMILES | pA2 [2] | Activity [3] | Activity [1] | ID50 (ng min-1 rat-1) [4] |
| --- | --- | --- | --- | --- |
| CC(C)[C@H](NC(=O)[C@H](Cc1ccc(O)cc1)NC(=O)C1(NC(=O)[C@H](CCCN=C(N)N)NC(=O)[C@@H](N)CC(=O)O)CCCC1)C(=O)N[C@@H](Cc1c[nH]cn1)C(=O)N(C)[C@@H](C)C(=O)N[C@@H](Cc1ccccc1)C(=O)O (H-DR[Ac5c]YVH[NMeA]F-OH) |  |  | 22% |  |
| CC[C@H](C)[C@H](NC(=O)[C@H](Cc1ccc(O)cc1)NC(=O)[C@H](C)NC(=O)[C@H](CCCN=C(N)N)NC(=O)[C@@H](N)CC(=O)O)C(=O)N[C@@H](Cc1c[nH]cn1)C(=O)N1CCC[C@H]1C(=O)N[C@@H](Cc1ccccc1)C(=O)O (H-DRAYIHPF-OH) |  |  | 80.5% |  |
| CC(C)[C@H](NC(=O)[C@H](Cc1ccc(O)cc1)NC(=O)C1(NC(=O)[C@H](CCCN=C(N)N)NC(=O)[C@@H](N)CC(=O)O)CCCC1)C(=O)N[C@@H](Cc1c[nH]cn1)C(=O)NC1(C(=O)N[C@@H](Cc2ccccc2)C(=O)O)CCCC1 (H-DR[Ac5c]YVH[Ac5c]F-OH) |  |  | 1.5% |  |
| CC[C@H](C)[C@H](NC(=O)C(C)(C)NC(=O)[C@H](Cc1c[nH]cn1)NC(=O)[C@@H](NC(=O)[C@H](Cc1ccc(O)cc1)NC(=O)[C@@H](NC(=O)[C@H](CCCN=C(N)N)NC(=O)CNC)C(C)C)[C@@H](C)CC)C(=O)O (H-[Sar]RVYIH[Aib]I-OH) | 8 | 0% |  | 60 |
| CC[C@H](C)[C@H](NC(=O)[C@@H]1CCCN1C(=O)[C@H](Cc1c[nH]cn1)NC(=O)[C@@H](NC(=O)[C@H](Cc1ccc(O)cc1)NC(=O)[C@H](C)N(C)C(=O)[C@H](CCCN=C(N)N)NC(=O)CNC)[C@@H](C)CC)C(=O)O (H-[Sar]R[NMeA]YIHPI-OH) | 8.9 | 0% |  | 25 |
| CC[C@H](C)[C@H](NC(=O)[C@@H]1CCCN1C(=O)[C@H](Cc1c[nH]cn1)NC(=O)[C@@H](NC(=O)[C@H](Cc1ccc(O)cc1)NC(=O)[C@@H](NC(=O)[C@H](CCCN=C(N)N)NC(=O)CNC)C(C)C)[C@@H](C)CC)C(=O)O |  | 0% |  | 10 |
| CC[C@H](C)[C@H](NC(=O)[C@@H]1CCCN1C(=O)[C@H](Cc1c[nH]cn1)NC(=O)[C@@H](NC(=O)[C@H](Cc1ccc(O)cc1)NC(=O)C(C)(C)NC(=O)[C@H](CCCN=C(N)N)NC(=O)CNC)[C@@H](C)CC)C(=O)O (H-[Sar]R[Aib]YIHPI-OH) | 7 | 0% | 3% | 50 |
| CC(C)[C@H](NC(=O)[C@H](Cc1ccc(O)cc1)NC(=O)C1(NC(=O)[C@H](CCCN=C(N)N)NC(=O)[C@@H](N)CC(=O)O)CCCC1)C(=O)N[C@@H](Cc1c[nH]cn1)C(=O)NC(C)(C)C(=O)N[C@@H](Cc1ccccc1)C(=O)O (H-DR[Ac5c]YVH[Aib]F-OH) |  |  | 1% |  |
| CC[C@H](C)[C@H](NC(=O)[C@H](C)N(C)C(=O)[C@H](Cc1c[nH]cn1)NC(=O)[C@@H](NC(=O)[C@H](Cc1ccc(O)cc1)NC(=O)[C@@H](NC(=O)[C@H](CCCN=C(N)N)NC(=O)CNC)C(C)C)[C@@H](C)CC)C(=O)O (H-[Sar]RVYIH[NMeA]I-OH) | 8.4 | 0% |  | 20 |
| CC[C@H](C)[C@H](NC(=O)[C@H](Cc1ccc(O)cc1)NC(=O)C(C)(C)NC(=O)[C@H](CCCN=C(N)N)NC(=O)[C@@H](N)CC(=O)O)C(=O)N[C@@H](Cc1c[nH]cn1)C(=O)N1CCC[C@H]1C(=O)N[C@@H](Cc1ccccc1)C(=O)O (H-DR[Aib]YIHPF-OH) |  |  | 1% |  |
| CC[C@H](C)[C@H](NC(=O)[C@H](Cc1ccc(O)cc1)NC(=O)[C@@H]1CCCN1C(=O)[C@H](CCCN=C(N)N)NC(=O)[C@@H](N)CC(=O)O)C(=O)N[C@@H](Cc1c[nH]cn1)C(=O)N1CCC[C@H]1C(=O)N[C@@H](Cc1ccccc1)C(=O)O (H-DRPYIHPF-OH) |  |  | 53% |  |
| CC[C@H](C)[C@H](NC(=O)[C@H](Cc1ccc(O)cc1)NC(=O)C1(NC(=O)[C@H](CCCN=C(N)N)NC(=O)[C@@H](N)CC(=O)O)CCCC1)C(=O)N[C@@H](Cc1c[nH]cn1)C(=O)N1CCC[C@H]1C(=O)N[C@@H](Cc1ccccc1)C(=O)O (H-DR[Ac5c]YIHPF-OH) |  |  | 2% |  |

Now from value to compound, other results behind:

| pA2 [2] | Activity [3] | SMILES | Activity [1] | ID50 (ng min-1 rat-1) [4] |
| --- | --- | --- | --- | --- |
| 8.7 | 0% | CC[C@H](C)[C@H](NC(=O)[C@@H]1CCCN1C(=O)[C@H](Cc1c[nH]cn1)NC(=O)[C@@H]1CCCN1C(=O)[C@H](Cc1ccc(O)cc1)NC(=O)[C@@H](NC(=O)[C@H](CCCN=C(N)N)NC(=O)CNC)C(C)C)C(=O)O (H-[Sar]RVYPHPI-OH) |  | 20 |
| 8.25 | 0% | CC[C@H](C)[C@H](NC(=O)[C@@H]1CCCN1C(=O)[C@H](Cc1c[nH]cn1)NC(=O)[C@](C)(Cc1ccc(O)cc1)NC(=O)[C@H](Cc1ccc(O)cc1)NC(=O)[C@@H](NC(=O)[C@H](CCCN=C(N)N)NC(=O)CNC)C(C)C)C(=O)O |  | 100 |
| 7.17 | 1.5% | CC[C@H](C)[C@H](NC(=O)[C@@H]1CCCN1C(=O)[C@H](Cc1c[nH]cn1)NC(=O)[C@@H](NC(=O)[C@H](Cc1ccc(O)cc1)NC(=O)[C@@H]1CCCN1C(=O)[C@H](CCCN=C(N)N)NC(=O)CNC)[C@@H](C)CC)C(=O)O (H-[Sar]RPYIHPI-OH) |  |  |
|  | 250% | CNCC(=O)N[C@@H](CCCN=C(N)N)C(=O)N[C@H](C(=O)N[C@@H](Cc1ccc(O)cc1)C(=O)N1CSC(C)(C)[C@@H]1C(=O)N[C@@H](Cc1c[nH]cn1)C(=O)N1CCC[C@H]1C(=O)N[C@@H](Cc1ccccc1)C(=O)O)C(C)C | 100% |  |
|  | 0% | CNCC(=O)N[C@@H](CCCN=C(N)N)C(=O)N[C@H](C(=O)N[C@@H](Cc1ccc(O)cc1)C(=O)N1CSC(C)(C)[C@@H]1C(=O)N[C@@H](Cc1c[nH]cn1)C(=O)N1CCC[C@H]1C(=O)N[C@H](Cc1ccccc1)C(=O)O)C(C)C |  | 1000 |
|  | 180% | CC[C@H](C)[C@H](NC(=O)[C@H](Cc1ccc(O)cc1)NC(=O)[C@@H](NC(=O)[C@H](CCCN=C(N)N)NC(=O)CNC)C(C)C)C(=O)N[C@@H](Cc1c[nH]cn1)C(=O)N1CCC[C@H]1C(=O)N[C@@H](Cc1ccccc1)C(=O)O | 125% |  |
| 8.3 | 0% | CC[C@H](C)[C@H](NC(=O)[C@@H]1CCCN1C(=O)[C@H](Cc1c[nH]cn1)NC(=O)C1(NC(=O)[C@H](Cc2ccc(O)cc2)NC(=O)[C@@H](NC(=O)[C@H](CCCN=C(N)N)NC(=O)CNC)C(C)C)CCCC1)C(=O)O (H-[Sar]RVY[Ac5c]HPI-OH) |  | 10 |
| 9 | 0% | CC[C@H](C)[C@H](NC(=O)[C@H](Cc1ccc(O)cc1)NC(=O)[C@@H](NC(=O)[C@H](CCCN=C(N)N)NC(=O)CNC)C(C)C)C(=O)N[C@@H](Cc1c[nH]cn1)C(=O)N1CCC[C@H]1C(=O)N[C@H](Cc1ccccc1)C(=O)O |  | 12.5 |
|  | 4% | CC[C@H](C)[C@H](NC(=O)[C@@H]1N(C(=O)[C@H](Cc2c[nH]cn2)NC(=O)[C@@H](NC(=O)[C@H](Cc2ccc(O)cc2)NC(=O)[C@@H](NC(=O)[C@H](CCCN=C(N)N)NC(=O)CNC)C(C)C)[C@@H](C)CC)CSC1(C)C)C(=O)O |  | 250 |
| 7.5 | 0% | CC[C@H](C)[C@H](NC(=O)[C@@H]1CCCN1C(=O)[C@H](Cc1c[nH]cn1)NC(=O)[C@H](C)NC(=O)[C@H](Cc1ccc(O)cc1)NC(=O)[C@@H](NC(=O)[C@H](CCCN=C(N)N)NC(=O)CNC)C(C)C)C(=O)O (H-[Sar]RVYAHPI-OH) |  | 50 |
| 8.7 |  | CC[C@H](C)[C@H](NC(=O)[C@H](Cc1ccc(O)cc1)NC(=O)[C@@H](NC(=O)[C@H](CCCN=C(N)N)NC(=O)CNC)C(C)C)C(=O)N[C@@H](Cc1c[nH]cn1)C(=O)N1CCC[C@H]1C(=O)NC(C)(C)C(=O)O |  |  |
| 7.64 | 0% | CC[C@H](C)[C@H](NC(=O)[C@@H]1CCCN1C(=O)[C@H](Cc1c[nH]cn1)NC(=O)[C@H]([C@@H](C)CC)N(C)C(=O)[C@H](Cc1ccc(O)cc1)NC(=O)[C@@H](NC(=O)[C@H](CCCN=C(N)N)NC(=O)CNC)C(C)C)C(=O)O |  |  |
|  | 0% | CC[C@H](C)[C@H](NC(=O)[C@@H]1CCCN1C(=O)[C@H](Cc1c[nH]cn1)NC(=O)[C@@H]1N(C(=O)[C@H](Cc2ccc(O)cc2)NC(=O)[C@@H](NC(=O)[C@H](CCCN=C(N)N)NC(=O)CNC)C(C)C)CSC1(C)C)C(=O)O |  | 25 |
